Data: ChEMBL document CHEMBL3045055, “Synthesis and antifungal activities of carabrol ester derivatives” (J Agric Food Chem, 2012)
In brackets after ≈: the same amount, converted by molar mass.

Tested on: Colletotrichum lagenaria
Assay: Antifungal activity against Colletotrichum lagenaria assessed as inhibition of spore germination at 24 +/- 1 degC for 8 hr (plant disease: on leaf and fruit)
Format: functional, organism-based
Summary of the method: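 C. lagenarium isolate (Accession No. 36199, Agricultural Culture Collection of China) grown 2 weeks at 25 ± 1 °C on PDA. Conidia flooded off with sterile water, filtered through cheesecloth, and suspended in water with 0.1% (v/v) Tween 20 at 1.0 × 10^6 spore/mL by hemocytometer. Samples dissolved in methanol, diluted with sterile water to test solutions; spore germination inhibition read, IC50 derived.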

SMILES | IC50
C=C1C(=O)O[C@@H]2C[C@]3(C)C(CCC(C)OC(=O)c4cnc(C)cn4)[C@@H]3C[C@H]12 (some centres undefined) | 20.5 mg/L (≈ 55.3 µM)
C=C1C(=O)O[C@@H]2C[C@]3(C)C(CCC(C)OC(=O)/C=C/c4ccc([N+](=O)[O-])cc4)[C@@H]3C[C@H]12 (some centres undefined) | 22.8 mg/L (≈ 53.7 µM)
C=C1C(=O)O[C@@H]2C[C@]3(C)C(CCC(C)OC(=O)/C=C/c4ccc(OC)c(OC)c4)[C@@H]3C[C@H]12 (some centres undefined) | 25.1 mg/L (≈ 56.9 µM)
C=C1C(=O)O[C@@H]2C[C@]3(C)C(CCC(C)OC(=O)c4cccc(OC)c4OC)[C@@H]3C[C@H]12 (some centres undefined) [CARABRYL 2,3-DIMETHOXYBENZOATE] | 35.8 mg/L (≈ 86.3 µM)
C=C1C(=O)O[C@@H]2C[C@]3(C)C(CCC(C)OC(=O)/C=C/C=C/C)[C@@H]3C[C@H]12 (some centres undefined) [CARABRYL 2,4-HEXADIENOATE] | 8.41 mg/L (≈ 24.4 µM)
C=C1C(=O)O[C@@H]2C[C@]3(C)C(CCC(C)OC(=O)c4ccccc4Br)[C@@H]3C[C@H]12 (some centres undefined) [CARABRYL 2-BROMOBENZOATE] | 29.2 mg/L (≈ 67.3 µM)
C=C1C(=O)O[C@@H]2C[C@]3(C)C(CCC(C)OC(=O)c4cccnc4Cl)[C@@H]3C[C@H]12 (some centres undefined) [CARABRYL 2-CHLORONICOTINATE] | 4.62 mg/L (≈ 11.8 µM)
C=C1C(=O)O[C@@H]2C[C@]3(C)C(CCC(C)OC(=O)c4ccccc4OCC)[C@@H]3C[C@H]12 (some centres undefined) [CARABRYL 2-ETHOXYBENZOATE] | 41.6 mg/L (≈ 104 µM)
C=C1C(=O)O[C@@H]2C[C@]3(C)C(CCC(C)OC(=O)c4ccccc4I)[C@@H]3C[C@H]12 (some centres undefined) [CARABRYL 2-IODOBENZOATE] | 39 mg/L (≈ 81.3 µM)
C=C1C(=O)O[C@@H]2C[C@]3(C)C(CCC(C)OC(=O)c4ccccc4OC)[C@@H]3C[C@H]12 (some centres undefined) [CARABRYL 2-METHOXYBENZOATE] | 46.1 mg/L (≈ 120 µM)
C=C1C(=O)O[C@@H]2C[C@]3(C)C(CCC(C)OC(=O)c4ccccc4C)[C@@H]3C[C@H]12 (some centres undefined) [CARABRYL 2-METHYLBENZOATE] | 52.3 mg/L (≈ 142 µM)
C=C1C(=O)O[C@@H]2C[C@]3(C)C(CCC(C)OC(=O)c4cccs4)[C@@H]3C[C@H]12 (some centres undefined) [CARABRYL 2-THIOPHENECARBOXYLATE] | 30.8 mg/L (≈ 85.5 µM)
C=C1C(=O)O[C@@H]2C[C@]3(C)C(CCC(C)OC(=O)c4ccc(OC)c(OC)c4)[C@@H]3C[C@H]12 (some centres undefined) [CARABRYL 3,4-DIMETHOXYBENZOATE] | 33 mg/L (≈ 79.5 µM)
C=C1C(=O)O[C@@H]2C[C@]3(C)C(CCC(C)OC(=O)c4cccc(Br)c4)[C@@H]3C[C@H]12 (some centres undefined) [CARABRYL 3-BROMOBENZOATE] | 36.7 mg/L (≈ 84.7 µM)
C=C1C(=O)O[C@@H]2C[C@]3(C)C(CCC(C)OC(=O)c4cccc(Cl)c4)[C@@H]3C[C@H]12 (some centres undefined) [CARABRYL 3-CHLOROBENZOATE] | 26.7 mg/L (≈ 68.7 µM)
C=C1C(=O)O[C@@H]2C[C@]3(C)C(CCC(C)OC(=O)c4cccc(F)c4)[C@@H]3C[C@H]12 (some centres undefined) [CARABRYL 3-FLUOROBENZOATE] | 30.4 mg/L (≈ 81.7 µM)
C=C1C(=O)O[C@@H]2C[C@]3(C)C(CCC(C)OC(=O)CCc4c[nH]c5ccccc45)[C@@H]3C[C@H]12 (some centres undefined) [CARABRYL 3-INDOLEPROPIONATE] | 12.8 mg/L (≈ 30.4 µM)
C=C1C(=O)O[C@@H]2C[C@]3(C)C(CCC(C)OC(=O)c4cccc(OC)c4)[C@@H]3C[C@H]12 (some centres undefined) [CARABRYL 3-METHOXYBENZOATE] | 49.4 mg/L (≈ 129 µM)
C=C1C(=O)O[C@@H]2C[C@]3(C)C(CCC(C)OC(=O)/C=C/c4ccccc4)[C@@H]3C[C@H]12 (some centres undefined) [CARABRYL 3-PHENYLACRYLATE] | 33.2 mg/L (≈ 87.3 µM)
C=C1C(=O)O[C@@H]2C[C@]3(C)C(CCC(C)OC(=O)CCc4ccccc4)[C@@H]3C[C@H]12 (some centres undefined) [CARABRYL 3-PHENYLPROPANOATE] | 13.2 mg/L (≈ 34.6 µM)

SMILES | IC50
C=C1C(=O)O[C@@H]2C[C@]3(C)C(CCC(C)OC(=O)c4ccc(Br)cc4)[C@@H]3C[C@H]12 (some centres undefined) [CARABRYL 4-BROMOBENZOATE] | 31.3 mg/L (≈ 72.2 µM)
C=C1C(=O)O[C@@H]2C[C@]3(C)C(CCC(C)OC(=O)Cc4ccc(Br)cc4)[C@@H]3C[C@H]12 (some centres undefined) [CARABRYL 4-BROMOPHENYLACETATE] | 44.4 mg/L (≈ 99.3 µM)
C=C1C(=O)O[C@@H]2C[C@]3(C)C(CCC(C)OC(=O)c4ccc(Cl)cc4)[C@@H]3C[C@H]12 (some centres undefined) [CARABRYL 4-CHLOROBENZOATE] | 31.8 mg/L (≈ 81.8 µM)
C=C1C(=O)O[C@@H]2C[C@]3(C)C(CCC(C)OC(=O)c4ccc(C#N)cc4)[C@@H]3C[C@H]12 (some centres undefined) [CARABRYL 4-CYANOBENZOATE] | 2.7 mg/L (≈ 7.12 µM)
C=C1C(=O)O[C@@H]2C[C@]3(C)C(CCC(C)OC(=O)c4ccc(F)cc4)[C@@H]3C[C@H]12 (some centres undefined) [CARABRYL 4-FLUOROBENZOATE] | 21.2 mg/L (≈ 57 µM)
C=C1C(=O)O[C@@H]2C[C@]3(C)C(CCC(C)OC(=O)c4ccc(I)cc4)[C@@H]3C[C@H]12 (some centres undefined) [CARABRYL 4-IODOBENZOATE] | 33.5 mg/L (≈ 69.7 µM)
C=C1C(=O)O[C@@H]2C[C@]3(C)C(CCC(C)OC(=O)c4ccc(C(C)C)cc4)[C@@H]3C[C@H]12 (some centres undefined) [CARABRYL 4-ISOPROPYLBENZOATE] | 2.82 mg/L (≈ 7.11 µM)
C=C1C(=O)O[C@@H]2C[C@]3(C)C(CCC(C)OC(=O)c4ccc(OC)cc4)[C@@H]3C[C@H]12 (some centres undefined) [CARABRYL 4-METHOXYBENZOATE] | 47.5 mg/L (≈ 123 µM)
C=C1C(=O)O[C@@H]2C[C@]3(C)C(CCC(C)OC(C)=O)[C@@H]3C[C@H]12 (some centres undefined) [CARABRYL ACETATE] | 10.8 mg/L
C=C1C(=O)O[C@@H]2C[C@]3(C)C(CCC(C)OC(=O)Cc4cccc5ccccc45)[C@@H]3C[C@H]12 (stereo partly drawn) [CARABRYL ALPHA-NAPHTHYLACETATE] | 30.3 mg/L (≈ 72.3 µM)
C=C1C(=O)O[C@@H]2C[C@]3(C)C(CCC(C)OC(=O)c4cccc5ccccc45)[C@@H]3C[C@H]12 (stereo partly drawn) [CARABRYL ALPHA-NAPHTHYLCARBOXYLATE] | 23.3 mg/L (≈ 57.6 µM)
C=C1C(=O)O[C@@H]2C[C@]3(C)C(CCC(C)OC(=O)CCl)[C@@H]3C[C@H]12 (some centres undefined) [CARABRYL CHLOROACETATE] | 4.51 mg/L (≈ 13.8 µM)
C=C1C(=O)O[C@@H]2C[C@]3(C)C(CCC(C)OC(=O)c4ccncc4)[C@@H]3C[C@H]12 (some centres undefined) [CARABRYL ISONICOTINATE] | 4.31 mg/L (≈ 12.1 µM)
C=C1C(=O)O[C@@H]2C[C@]3(C)C(CCC(C)OC(=O)CCCCCCCCCCC)[C@@H]3C[C@H]12 (some centres undefined) [CARABRYL LAURATE] | 33.6 mg/L (≈ 77.7 µM)
C=C1C(=O)O[C@@H]2C[C@]3(C)C(CCC(C)OC(=O)CCC)[C@@H]3C[C@H]12 (some centres undefined) [CARABRYL N-BUTYRATE] | 20.8 mg/L (≈ 65 µM)
C=C1C(=O)O[C@@H]2C[C@]3(C)C(CCC(C)OC(=O)CCCC)[C@@H]3C[C@H]12 (some centres undefined) [CARABRYL N-PENTANOATE] | 31.2 mg/L (≈ 93.3 µM)
C=C1C(=O)O[C@@H]2C[C@]3(C)C(CCC(C)OC(=O)c4cccnc4)[C@@H]3C[C@H]12 (some centres undefined) [CARABRYL NICOTINATE] | 8.26 mg/L (≈ 23.2 µM)
C=C1C(=O)O[C@@H]2C[C@]3(C)C(CCC(C)OC(=O)CC)[C@@H]3C[C@H]12 (some centres undefined) [CARABRYL PROPANOATE] | 23.3 mg/L (≈ 76 µM)
N#Cc1c(Cl)c(Cl)c(Cl)c(C#N)c1Cl [CHLOROTHALONIL] | 0.87 mg/L (≈ 3.27 µM)
